Assay outcomes from PubChem.
An excerpt weighted towards active compounds, which were near 2.3% of everything screened.
ABHD4 inh – ABHD4 inhibitors, primary screen, biochemical, fluorescence polarization, mouse; purified mABHD4, FP-Rh probe fluorescence polarization; inhibition, % at 8.92 µM; hit rate 0.54% among 370,000;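 active means inhibition exceeding the mean over every tested compound plus 3 SD, cut at about 30% in these data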;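 further: 0% = plate median of compound wells and 100% = S159A mutant with DMSO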
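Assay system: Wild-type mouse ABHD4 protein | Medium: HEPES pH 7.0 buffer, 150 mM NaCl, 0.01% Pluronic F-127 | Incubation: Enzyme–compound pre-incubation 45 min, then probe 60 min, both 25 °C | Technique: Fluorescence polarization with parallel and perpendicular emission, 525/598 nm | Evaluation: % inhibition of FP-Rh probe binding versus controls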
TCR CD3 inh – inhibitors of human TCR-CD3 interaction, primary screen, biochemical, fluorescence, TAMRA-labeled TCR probe | hit rate 0.37% among 360,000 | T-cell receptor (TCR) | inhibition, % at 9.4 µM; in the data active means inhibition above about 19%;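 further: recombinant mutant TCR 2C K166C tagged with TAMRA read by polarization; 0% = receptor in buffer alone and 100% = receptor with positive control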
SIAE primary – human SIAE inhibitors, primary screen, biochemical, fluorescence polarization, FP-Rh probe, 1536-well HTS; Sialate O-acetylesterase (Homo sapiens), Q9HAT2; SIAE FP-Rh probe binding; inhibition, % at 9.66 µM; hit rate 0.69% among 370,000; AID 1053197, 2014;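 active means inhibition above a cutoff: mean of compounds within the control limits plus 3 SD of those, cut at about 17% in these data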;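 further: 0% = plate median of compound wells and 100% = probe without SIAE protein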
HTRA1 inhibitor – HTRA1 serine protease inhibitors, primary screen, biochemical, fluorescence polarization, HTS; Q92743; recombinant HTRA1, FP-rhodamine activity-based probe; inhibition, % at 5.96 µM; hit rate 0.5% among 340,000; in the data active means inhibition above about 36%;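 further: 0% = enzyme with DMSO and 100% = wells lacking enzyme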
pPAFAH FP inh – pPAFAH enzyme inhibitors, primary screen, biochemical, fluorescence polarization, human; Platelet-activating factor acetylhydrolase (Homo sapiens), Q13093; recombinant pPAFAH, FP-rhodamine probe fluorescence polarization; inhibition, % at 3.39 µM; hit rate 1.5% among 330,000; AID 463082, 2010;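 active means inhibition above the mean inhibition across the screen plus 3 SD, cut at about 25% in these data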;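 further: inhibitors block binding of the rhodamine activity-based probe so polarization drops; 0% = enzyme with DMSO and 100% = wells lacking pPAFAH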
Target sequence (Q13093 whole entry, looked up): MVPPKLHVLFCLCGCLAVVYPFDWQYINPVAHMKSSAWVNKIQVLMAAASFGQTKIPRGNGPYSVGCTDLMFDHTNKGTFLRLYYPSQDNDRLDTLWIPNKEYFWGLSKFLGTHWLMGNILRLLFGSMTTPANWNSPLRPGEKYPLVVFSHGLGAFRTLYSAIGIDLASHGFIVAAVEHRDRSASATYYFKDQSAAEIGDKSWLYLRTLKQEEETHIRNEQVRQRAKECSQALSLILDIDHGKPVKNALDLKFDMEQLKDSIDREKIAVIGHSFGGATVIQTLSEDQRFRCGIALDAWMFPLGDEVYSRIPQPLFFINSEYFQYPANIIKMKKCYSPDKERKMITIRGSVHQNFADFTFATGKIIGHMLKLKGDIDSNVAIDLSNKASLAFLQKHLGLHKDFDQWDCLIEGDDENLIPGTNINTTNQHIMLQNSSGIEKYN
mABHD4 conf – ABHD4 inhibitors, retest, confirmation, biochemical, fluorescence polarization, mouse; inhibition, % at 8.92 µM; shares compounds with ABHD4 inh; hit rate 55% among 1,800; purified mABHD4, FP-Rh probe fluorescence polarization; AID 720658, 2013;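 active means mean inhibition across replicates above the hit cutoff set in the primary screen, cut at about 30% in these data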;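 further: 0% = wild-type ABHD4 with DMSO and 100% = catalytically dead S159A mutant with DMSO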
* hit, by the source's call; / = no result given; ! = not active in a repeat.

SMILES	ABHD4 inh	TCR CD3 inh	SIAE primary	HTRA1 inhibitor	pPAFAH FP inh	mABHD4 conf
N#Cc1ccccc1N1CCN(C(=O)C2CCN(c3ncnc4c3sc3cccc(F)c34)CC2)CC1	-11	/	2	/	/	/
CCCCn1c(N)c(N(CCOC)C(=O)C2CCN(C(=O)c3ccc(F)cc3)CC2)c(=O)[nH]c1=O	31*	1	9	-2	-2	4
O=C(O)c1cc(NN=Nc2cccc([N+](=O)[O-])c2)cc([N+](=O)[O-])c1	69*	2	-17	-4	27*	73*
O=C(Nc1c(-c2ccc(F)cc2)nc2ncccn12)c1ccc(F)cc1	4	/	-5	/	/	/
O=C(Nc1ccc2ccccc2c1)c1ccccc1[N+](=O)[O-]	1	2	1	-25	/	/
O=C(COC(=O)c1c2c(nc3ccccc13)/C(=C\c1cccs1)CCC2)Nc1ccccc1	-16	15	-109	-106	-23	/
COc1ccc2nc(NC(=O)Nc3cccc4ccccc34)sc2c1	30*	-3	-1	-2	-5	-1
C[C@H]1[C@@H](NC(=O)C2CCCCC2)CC[C@@]23CCCN2C(=O)CCC[C@@H]13	0	/	-4	/	/	/
O=[N+]([O-])c1c(Nc2ccccc2O)cc(Cl)c2nonc12	33*	7	6	29	/	49*
COc1cc(NC(=O)CCl)ccc(=O)c1	6	-1	2	-5	/	/
N[C@H](C(=O)N1CCC[C@@H]1C(=O)N1CCC2CCN(S(=O)(=O)c3ccccc3)CC21)c1ccccc1 (stereo partly drawn)	-6	/	0	/	/	/
OCCNc1nc(Nc2ccc(Br)cc2)nc2ccccc12	34*	-2	18*	/	6	47*
CC(C)c1ccc(S(=O)(=O)Nc2ccc(-n3cnnn3)cc2)cc1	-3	10	0	-4	/	/
O=C(CSC1=NNC(c2ccccn2)S1)Nc1ccc(C(F)(F)F)cc1 (stereo not drawn)	39*	1	-3	20	13	-9
COC(=O)[C@]12CCCCC=C1N(Cc1cccc3ccccc13)C(=O)[C@H](CC(=O)N1CCN(C(=O)C3CC3)CC1)C2	1	3	-4	/	/	/
CC(C)CC(=O)Nc1ccc(C(=O)COC(=O)C2=COCCO2)cc1	95*	-3	12	-6	-8	5
CCN(CC)C(=O)CC[C@@H]1CC[C@]2(CCCN(Cc3ccc(Cl)cc3)C2)O1	-3	/	-4	/	/	/
O=C(O)CC/C(=C\c1ccc(N2CCCC2)c([N+](=O)[O-])c1)c1nc2ccccc2s1	46*	-8	-14	10	16	51*
COc1ccc(OC)c(S(=O)(=O)CC(=O)c2cc3ccc(OC)cc3oc2=O)c1	/	/	/	0	18	/
CC(=NNC(=S)SCc1ccccc1)c1ccccn1	56*	-10	2	12	/	-10
Cc1ccn2c(NC3CCCCC3)c(-c3cccc(SC4CCCCC4)c3)nc2c1	31*!	-2	7	-15	8	25
COc1cccc(OCC(O)CN2CCN(c3ccccc3)CC2)c1 (stereo not drawn)	2	-2	7	8	3	/
F[B-](F)(F)COCc1ccccc1Br	80*	4	-2	0	/	70*
O=c1oc2c(-c3ccc([N+](=O)[O-])cc3)cc(O)cc2s1	61*	10	5	24	22	-22
Cc1ccc(NC2CCCN(C(=O)CN3C(=O)CSC3=O)C2)cc1C (stereo not drawn)	-2	4	7	-1	1	/
Fc1ccc(-c2cc(-c3nnc4sc(Cc5cccs5)nn34)[nH]n2)cc1	-19	/	-13	/	/	/
Nc1[nH]c(C(=O)c2ccc(Br)cc2)c(-c2ccc3ccccc3c2)c1C(=O)NCCc1c[nH]c2ccccc12	30*	-9	10	/	/	35*
CC(=O)c1ccc(OCc2nnn(CC(=O)NS(=O)(=O)c3ccc(C)cc3)c2-c2ccccc2)cc1	4	-2	-9	/	/	/
